PMC2754042 (Journal of medicinal chemistry, 2008)
Where a name gives a salt, the structure may show the parent alone. Where a SMILES comes first, the peptide text is derived from it. The star is where a group is joined. Cbz = O=C(OCc1ccccc1)*

Assays:
[1] = tested on: sixty human tumor cell lines; experiment: NCI sixty cell panel, mean of full panel; format: cell-based; settings: for GI50: read-out: pGI50 MG-MID (converted); for CC50: read-out: pLC50 MG-MID (converted); for IC (TGI): read-out: pTGI MG-MID
[2] = tested on: plasma membrane electron transport (PMET), HL60 and HL60ρ^0 cells; experiment: PMET inhibition; format: cell-based, human; settings: at 200 µM, 30 min pretreatment
Summary of the method: (§1)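 Plasma membrane electron transport assay: leukemic cells (10^5 per well in 0.1 ml) pretreated 30 min with test compound in DMSO (<0.1% final). WST-1 and mPMS then added (final 500 µM and 20 µM). WST-1 reduction followed in real time at 450 nm and expressed as % of control.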

Leukemia cell lines = experiment: NCI sixty cell panel, leukemia subpanel; format: cell-based; settings: Homo sapiens; for IC (TGI): read-out: pTGI Leukemia
[3] = tested on: Prostate cancer cell lines; experiment: cells; format: cell-based; settings: Homo sapiens, read-out: pTGI Prostate
[4] = tested on: Ovarian cancer cell lines; experiment: NCI sixty cell panel, ovarian subpanel; format: cell-based; settings: Homo sapiens, read-out: pTGI Ovarian
Renal cancer cell lines = experiment: NCI sixty cell panel, renal subpanel; format: cell-based; settings: Homo sapiens, read-out: pTGI Renal
HL60 and HL60 ρ^0 cells = experiment: 2-day MTT cell proliferation assay in HL60 and HL60ρ0 cells; format: cell-based; settings: Homo sapiens, HL-60, 48 h, read-out: IC50 for cell proliferation
Summary of the method: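 Cells exposed to test compound for 48 h, then MTT reduction read as a measure of proliferation. IC50 for cell proliferation derived from the readings.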

[5] = tested on: PMET, B1647, HEL and M07e; experiment: PMET inhibition in human leukemic cell lines B1647, HEL and M07e; format: cell-based; settings: read-out: PMET inhibition IC50
Summary of the method: as §1

Melanoma cell lines = experiment: NCI sixty cell panel, melanoma subpanel; format: cell-based; settings: Homo sapiens, read-out: pTGI Melanoma
HL-60-TB leukemia = experiment: Human tumor xenograft in nude mice; format: in vivo; settings: HL-60-TB leukemia xenograft in nude mice
[6] = tested on: panel of 36 human tumor cell lines; experiment: Oncotest 36 cell line assay; format: cell-based; settings: four days exposure
Summary of the method: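 Panel of 36 lines: 24 derived from patient tumor xenografts passaged subcutaneously in nude mice, 12 commercial. Grown at 37°C, 5% CO2, in RPMI 1640 with 10% fetal calf serum and 0.1 mg/ml gentamicin. Test compound added one day after plating, at 5 concentrations, for four days. DNA content read by propidium iodide fluorescence. Three independent experiments, each in triplicate; IC70 values.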

[7] = tested on: leukemia cell lines HL-60, K562, MOLT-4, CCRF-CEM, RPMI-8226, SR; experiment: Hollow fiber assay; format: in vivo, human; settings: panel of six leukemia cell lines
Breast cancer cell lines = experiment: NCI sixty cell panel, breast subpanel; format: cell-based; settings: Homo sapiens, read-out: pTGI Breast
CNS cancer cell lines = experiment: cells; format: cell-based; settings: Homo sapiens, read-out: pTGI CNS
NSCLC cell lines = experiment: NCI sixty cell panel, NSCLC subpanel; format: cell-based; settings: Homo sapiens, read-out: pTGI NSCLC
Colon cancer cell lines = experiment: NCI sixty cell panel, colon subpanel; format: cell-based; settings: Homo sapiens, read-out: pTGI Colon
BCA2 = experiment: Analysis of BCA2 protein stability in MCF7 cells; format: cell-based, human; settings: MCF-7 cells, in the presence of cycloheximide (CHX), 16 h
Summary of the method: (§2)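 MCF7 cells (1×10^6) seeded in six-well plates and grown overnight. Cycloheximide (100 µmol/L) given alone, with MG-132 (10 µmol/L), or with test compound for 8 and 16 h in total. Lysates Western blotted with polyclonal anti-BCA2 (1:800), monoclonal anti-β-actin (1:5000) and monoclonal anti-C-erbB2 (1:2000). Band mean grey value and integrated density expressed relative to control sample; protein levels normalised to β-actin.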

C-erbB2 = experiment: Stability of C-erbB2 and β-actin in MCF-7 cells; format: cell-based, human; settings: Western blot
Summary of the method: as §2

Structure (SMILES)	GI50 [1] [µM]	CC50 [1] [µM]	IC (TGI) [1] [µM]	further results
CN1C(=O)/C(=C/c2cccc(/C=C3/C(=O)N(C)c4ccccc43)n2)c2ccccc21 [Compound 3o]	8.13	49	26.9	PMET inhibition [2]: inactive; IC (TGI) (Leukemia cell lines): 15.8 µM; IC (TGI) [3]: 39.8 µM
O=C1Nc2ccc(Br)cc2/C1=C\c1cccc(/C=C2/C(=O)Nc3ccc(Br)cc32)n1 [Compound 3j]	8.32	56.2		IC (TGI) [4]: 25.7 µM
O=C(O)CCC(=O)c1ccc2c(c1)/C(=C\c1cccc(/C=C3/C(=O)Nc4ccc(C(=O)CCC(=O)O)cc43)n1)C(=O)N2 [Compound 3f]	75.9		95.5	
CN(C)c1ccc2c(c1)/C(=C\c1cccc(/C=C3/C(=O)Nc4ccc(N(C)C)cc43)n1)C(=O)N2 [Compound 3g]	5.37	91.2	40.7	PMET inhibition [2]: inactive; IC (TGI) (Renal cancer cell lines): 50.1 µM
O=C1Nc2ccc(Cl)cc2/C1=C\c1cccc(/C=C2/C(=O)Nc3ccc(Cl)cc32)n1 [Compound 3c]	1.07	16.2	3.39	IC50 (HL60 and HL60 ρ^0 cells): 3 to 8 µM
CC(=O)n1c(=O)/c(=C/c2c[nH]c3ccccc23)n(C(C)=O)c(=O)/c1=C/c1c[nH]c2ccccc12 [Compound 8a]	74.1		91.2	PMET inhibition [2]: inactive; IC (TGI) (Renal cancer cell lines): 50.1 µM
O=c1[nH]/c(=C\c2c[nH]c3ccccc23)c(=O)[nH]/c1=C\c1c[nH]c2ccccc12 [Compound 9a]	81.3			PMET inhibition [2]: inactive
COc1ccc2c(c1)/C(=C\c1cccc(/C=C3/C(=O)Nc4ccc(OC)cc43)n1)C(=O)N2 [Compound 3d]	1.2	39.8	7.08	IC50 [5]: 30 to 45 µM; IC (TGI) (Melanoma cell lines): 3.98 µM; distal site antitumor activity in xenograft (HL-60-TB leukemia): did not show significant activity; mean IC70 [6]: 0.56 µg/mL; hollow fiber assay combined i.p. + s.c. score [7]: 22
Cc1cc2c(cc1O)/C(=C\c1cccc(/C=C3/C(=O)Nc4cc(C)c(O)cc43)n1)C(=O)N2 [Compound 3m]	69.2		97.7	
O=C1Nc2ccc(F)cc2/C1=C\c1cccc(/C=C2/C(=O)Nc3ccc(F)cc32)n1 [Compound 3h]	3.24	60.3	11.7	IC (TGI) [4]: 25.1 µM
O=C1Nc2ccc(O)cc2/C1=C\c1cccc(/C=C2/C(=O)Nc3ccc(O)cc32)n1 [Compound 3e]	39.8	97.7	87.1	IC50 [5]: 40 to 50 µM
CC[C@]1(O)C[C@H]2CN(CCc3c([nH]c4ccccc34)[C@@](C(=O)OC)(c3cc4c(cc3OC)N(C=O)[C@H]3[C@@](O)(C(=O)OC)[C@H](OC(C)=O)[C@]5(CC)C=CCN6CC[C@]43[C@@H]65)C2)C1 [Vincrist ine sulfate, reference compound]	0.2		10	IC (TGI) (Breast cancer cell lines): 7.94 µM; IC (TGI) [4]: 20 µM; IC (TGI) (CNS cancer cell lines): 6.31 µM; IC (TGI) (NSCLC cell lines): 15.8 µM; IC (TGI) (Colon cancer cell lines): 3.98 µM; IC (TGI) (Melanoma cell lines): 7.94 µM; IC (TGI) (Leukemia cell lines): 15.8 µM; IC (TGI) [3]: 6.31 µM; IC (TGI) (Renal cancer cell lines): 20 µM
O=C1Nc2ccc(C(=O)O)cc2/C1=C\c1cccc(/C=C2/C(=O)Nc3ccc(C(=O)O)cc32)n1 [Compound 3i]		89.1	83.2	PMET inhibition [2]: inactive
O=C1Nc2ccc(S(=O)(=O)O)cc2/C1=C\c1cccc(/C=C2/C(=O)Nc3ccc(S(=O)(=O)O)cc32)n1 [Compound 3k]	97.7			
O=C1Nc2ccccc2/C1=C\c1cccc(/C=C2/C(=O)Nc3ccccc32)n1 [Compound 3a]	0.457	14.1		IC (TGI) (Breast cancer cell lines): 2 µM; IC (TGI) (Renal cancer cell lines): 1.62 µM
O=C1Nc2ccccc2/C1=c1/[nH]c(=O)/c(=C2/C(=O)Nc3ccccc32)[nH]c1=O [Compound 7a]	89.1			
CC(C)C[C@@H](C=O)NC(=O)[C@H](CC(C)C)NC(=O)[C@H](CC(C)C)NC(=O)OCc1ccccc1 [MG-132, Z-Leu-Leu-Leu-al] (Cbz-Leu-Leu-Leu-aldehyde)				increase of BCA2 protein compared to CHX treatment (BCA2): more than 10 fold
COc1cc2c(cc1C)NC(=O)/C2=C/c1cccc(/C=C2/C(=O)Nc3cc(C)c(OC)cc32)n1 [Compound 3n]	51.3		95.5	
O=C1Nc2cccc(Cl)c2/C1=C\c1cccc(/C=C2/C(=O)Nc3cccc(Cl)c32)n1 [Compound 3b]	0.457			IC (TGI) [4]: 2.82 µM; IC50 [5]: 15 to 30 µM; effects on β-actin or the oncogenic receptor C-erbB2 (C-erbB2): No effects; IC (TGI) (Colon cancer cell lines): 5.01 µM; IC (TGI) (Melanoma cell lines): 3.16 µM; IC50 (HL60 and HL60 ρ^0 cells): 3 to 8 µM; mean IC70 [6]: 0.35 µg/mL
COc1ccc2c(c1)/C(=C\c1cccc(/C=C3/C(=O)N(C)c4ccc(OC)cc43)n1)C(=O)N2C [Compound 3p]	1.74	43.7	12.3	IC (TGI) (Breast cancer cell lines): 20 µM; IC (TGI) [4]: 31.6 µM; GI50 (Leukemia cell lines; read-out: pGI50 Leukemia (converted)): 1170 nM
COc1ccc2[nH]cc(/C=c3\[nH]c(=O)/c(=C/c4c[nH]c5ccc(OC)cc45)[nH]c3=O)c2c1 [Compound 9b]	93.3			
O=C1Nc2cc(Cl)ccc2/C1=C\c1cccc(/C=C2/C(=O)Nc3cc(Cl)ccc32)n1 [Compound 3l]	2.04	39.8	8.71	
